Format in all cases: functional
Test [1] concerns NCI-H522. Briefly: Growth inhibition of human NCI-H522 cells assessed as cell growth at 10 uM after 48 hrs by sulforhodamine B assay. Particulars: NCI-H522, 48 h, read-out: Activity. (Sulforhodamine B stains cellular protein and so reports cell mass.)
Test [2] concerns NCI-H460. The test can be described thus: Growth inhibition of human NCI-H460 cells assessed as cell growth at 10 '-5 M after 48 hrs by sulforhodamine B assay. The settings on record: NCI-H460, 48 h, read-out: Activity.
Test [3] deals with NCI-H23. Briefly: Growth inhibition of human NCI-H23 cells assessed as cell growth at 10 '-5 M after 48 hrs by sulforhodamine B assay. Particulars: NCI-H23, 48 h, read-out: Activity.
For test [4], the system named is HL-60(TB). Briefly: Growth inhibition of human HL-60(TB) cells assessed as cell growth at 10 '-5 M after 48 hrs by sulforhodamine B assay. The settings on record: HL-60, 48 h, read-out: Activity. The gist of the method:
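Five-dose NCI protocol with final concentrations of 0.01–100 µM and drug diluted from a DMSO stock (400× the top concentration) in medium with gentamicin. Cells were pre-incubated 24 h, then exposed 48 h at 37 °C. Suspension cells were fixed with 16% final TCA, SRB-stained and read at 515 nm. Percentage growth at each level was [(Ti−Tz)/(C−Tz)]×100, or [(Ti−Tz)/Tz]×100 when Ti < Tz.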

Test [5] deals with BT-549. Briefly: Growth inhibition of human BT549 cells assessed as cell growth at 10 '-6 M after 48 hrs by sulforhodamine B assay. The settings on record: BT-549, 48 h, read-out: Activity. In a few lines:
(§1)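 Percent growth at each of the five concentrations of the 48 h continuous-exposure NCI SRB screen. Drug stocks were in DMSO at 400× the top final concentration and diluted in medium with gentamicin. Growth was calculated as [(Ti-Tz)/(C-Tz)]×100 when Ti ≥ Tz, or [(Ti-Tz)/Tz]×100 when Ti < Tz. Tz plates were fixed at drug addition; untreated wells served as control. Absorbance was read at 515 nm.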

Test [6] can be described thus: Growth inhibition of human […] cells assessed as growth inhibition at 10 uM after 48 hrs by sulforhodamine B assay. Particulars: read-out: GI. The gist of the method: (§2)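 Percent growth inhibition from the single 10^-5 M NCI-60 screen, reported as 100 minus growth percent. Growth percent was measured after 48 h drug exposure at 37 °C, 5% CO2, using TCA fixation, SRB staining and absorbance at 515 nm, against untreated controls and time-zero plates.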

The subject of test [7] is HCT-116. The test can be described thus: Growth inhibition of human HCT116 cells assessed as growth inhibition at 10 uM after 48 hrs by sulforhodamine B assay. Particulars: HCT-116, 48 h, read-out: GI.
The subject of test [8] is SNB-19. Briefly: Growth inhibition of human SNB19 cells assessed as cell growth at 10 '-6 M after 48 hrs by sulforhodamine B assay. The settings on record: SNB-19, 48 h, read-out: Activity.
Test [9] concerns UACC-62. Briefly: Growth inhibition of human UACC62 cells assessed as cell growth at 10 '-7 M after 48 hrs by sulforhodamine B assay. The settings on record: UACC-62, 48 h, read-out: Activity.
The test system of test [10] is SK-MEL-2. The test can be described thus: Growth inhibition of human SK-MEL-2 cells assessed as cell growth at 10 '-7 M after 48 hrs by sulforhodamine B assay. Particulars: SK-MEL-2, 48 h, read-out: Activity.
The subject of test [11] is SF-539. The test can be described thus: Growth inhibition of human SF539 cells assessed as cell growth at 10 '-7 M after 48 hrs by sulforhodamine B assay. Particulars: SF-539, 48 h, read-out: Activity.
In test [12] the test system is SK-OV-3. Briefly: Growth inhibition of human SKOV3 cells after 48 hrs by sulforhodamine B assay. Particulars: SK-OV-3, 48 h.
In test [13] the test system is OVCAR-8. The test can be described thus: Growth inhibition of human OVCAR8 cells after 48 hrs by sulforhodamine B assay. The settings on record: OVCAR-8, 48 h.
Test [14] relates to NCI-H460. The test can be described thus: Growth inhibition of human NCI-H460 cells assessed as cell growth at 10 '-4 M after 48 hrs by sulforhodamine B assay. The settings on record: NCI-H460, 48 h, read-out: Activity.
For test [15], the system named is HOP-92. Briefly: Growth inhibition of human HOP92 cells assessed as cell growth at 10 '-4 M after 48 hrs by sulforhodamine B assay. The settings on record: HOP-92, 48 h, read-out: Activity.
Test [16] in a line: Growth inhibition of human EKVX cells assessed as cell growth at 10 '-4 M after 48 hrs by sulforhodamine B assay. The settings on record: read-out: Activity.
For test [17], the system named is CAKI-1. Briefly: Growth inhibition of human CAKI-1 cells assessed as growth inhibition at 10 uM after 48 hrs by sulforhodamine B assay. The settings on record: CAKI-1, 48 h, read-out: GI. In a few lines: as §2
Test [18] relates to MOLT-4. Briefly: Growth inhibition of human MOLT4 cells assessed as cell growth at 10 '-7 M after 48 hrs by sulforhodamine B assay. Particulars: MOLT-4, 48 h, read-out: Activity.
In test [19] the test system is T47D. Briefly: Growth inhibition of human T47D cells assessed as cell growth at 10 '-8 M after 48 hrs by sulforhodamine B assay. The settings on record: read-out: Activity.
For test [20], the system named is RXF 393. The test can be described thus: Growth inhibition of human RXF393 cells assessed as cell growth at 10 '-8 M after 48 hrs by sulforhodamine B assay. Particulars: RXF 393, 48 h, read-out: Activity.
In test [21] the test system is ACHN. Briefly: Growth inhibition of human ACHN cells assessed as cell growth at 10 '-8 M after 48 hrs by sulforhodamine B assay. Particulars: read-out: Activity. The gist of the method:
as §1

Test [22] relates to SK-OV-3. Briefly: Growth inhibition of human SKOV3 cells assessed as cell growth at 10 '-8 M after 48 hrs by sulforhodamine B assay. Particulars: SK-OV-3, 48 h, read-out: Activity.
Test [23] relates to SK-MEL-5. Briefly: Growth inhibition of human SK-MEL-5 cells assessed as cell growth at 10 '-5 M after 48 hrs by sulforhodamine B assay. The settings on record: SK-MEL-5, 48 h, read-out: Activity.
For test [24], the system named is M14. The test can be described thus: Growth inhibition of human M14 cells assessed as cell growth at 10 '-5 M after 48 hrs by sulforhodamine B assay. The settings on record: M14, 48 h, read-out: Activity.
The test system of test [25] is SK-MEL-2. The test can be described thus: Growth inhibition of human SK-MEL-2 cells assessed as cell growth at 10 '-8 M after 48 hrs by sulforhodamine B assay. Particulars: SK-MEL-2, 48 h, read-out: Activity.
Test [26] relates to MDA-MB-435. Briefly: Growth inhibition of human MDA-MB-435 cells assessed as cell growth at 10 '-8 M after 48 hrs by sulforhodamine B assay. The settings on record: MDA-MB-435, 48 h, read-out: Activity.
A short description of test [27]: Growth inhibition of human HCC2998 cells assessed as cell growth at 10 '-8 M after 48 hrs by sulforhodamine B assay. Particulars: HCC 2998, 48 h, read-out: Activity.
Test [28] in a line: Growth inhibition of human EKVX cells assessed as cell growth at 10 '-8 M after 48 hrs by sulforhodamine B assay. The settings on record: read-out: Activity.
[29] abbreviates: read-out: LD50 (the source's name).

In general, GI50 refers to the concentration at which growth is held to half of that of the control. Higher therefore signals less potent growth inhibition. As usually defined, the TGI is the concentration giving total growth inhibition.

Turning to `Cc1nn(-c2ccc(Cl)cc2)c(=O)n1CCN1CCOCC1`, in test [1], the growth at 10 µM is 69%.
Turning to `Cc1cc(=O)oc2cc(OCCn3c(C)nn(-c4ccc(Cl)cc4)c3=O)ccc12`, the growth at 10 µM is 9% in test [2]; 32% in [3]; -1% in [4]; 13% in [23]; 22% in test [24]. The growth at 1 µM in test [5] was 89%; in test [8], 80%. The inhibition of growth at 10 µM in [6] came to 67.1%; in test [7], 84.9%; in test [17], 80.5%. Further, the growth at 0.1 µM came out at 90% in test [9], 107% in test [10], 103% in test [11] and 109% in test [18]. The values for the GI50 in test [12] and in test [13] were 3.36 µM and 5.17 µM, respectively. The TGI was 4.88 µM in test [12] and above 1 µM in test [13]. Besides, the CC50 in [12] (setting [29]) and in [13] (setting [29]) was above 1 µM throughout. In addition, the growth at 100 µM was found to be 8% in test [14], 32% in test [15] and 55% in test [16]. In addition, the growth at 0.01 µM in test [19] was determined as 98%; in test [20] it was 95%; in test [21], 111%; in [22], 111%; in test [25], 104%; in test [26], 99%. For the same molecule, the growth at 0.01 µM in test [27] was 95%; in [28] it was 96%.

Source of the values: ChEMBL document CHEMBL2346664, “Synthesis, characterization and in vitro anticancer evaluation of novel 1,2,4-triazolin-3-one derivatives” (2013).
